Laboratory results as given in ChEMBL document CHEMBL4270664 (J Med Chem, 2018).

Experiments:
[1] = Half life in mouse at 3 mg/kg, iv; format: ADME, organism-based; settings: in vivo
Method in brief: (§1)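 Mice were dosed at 3 mg/kg intravenously, with plasma sampled at 6 time points and n = 2 mice per time point.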

[2] = AUClast in mouse at 3 mg/kg, iv; format: ADME, organism-based; design: dose 3 mg/kg, time 0 - last, route intravenous; settings: in vivo; method in brief: as §1
[3] = Cmax in mouse at 3 mg/kg, iv; format: ADME, organism-based; design: dose 3 mg/kg, route intravenous; settings: in vivo; method in brief: as §1
[4] = Clearance in mouse at 3 mg/kg, iv; format: ADME, organism-based; settings: in vivo; method in brief: as §1
[5] = Half life in mouse at 3 mg/kg, ip; format: ADME, organism-based; settings: in vivo
Method in brief: (§2)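 Mice were dosed at 3 mg/kg by oral or intraperitoneal route in an extended PK study. Oral bioavailability was derived against the iv route.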

[6] = Half life in NSG mouse xenografted with human 697 cells at 30 mg/kg, ip administered as single dose; format: ADME, organism-based; settings: in vivo
[7] = Tmax in NSG mouse xenografted with human 697 cells at 30 mg/kg, ip administered as single dose; format: ADME, organism-based; settings: in vivo
[8] = Cmax in mouse at 3 mg/kg, ip; format: ADME, organism-based; design: dose 3 mg/kg, route intraperitoneal; settings: in vivo; method in brief: as §2
[9] = Oral bioavailability in mouse at 3 mg/kg; format: ADME, organism-based; settings: in vivo; method in brief: as §2
Mus musculus = species on record: Mus musculus; test: animal or person; settings: Mus musculus, 697, ip, 10 min, read-out: INH
[10] = Cmax in mouse at 3 mg/kg, po; format: ADME, organism-based; design: dose 3 mg/kg, route oral; settings: in vivo; method in brief: as §2
[11] = biological target: Serine/threonine-protein kinase SIK2 (Homo sapiens, UniProt Q9H0K1); test: Inhibition of N-terminal GST-tagged full length human QIK (1 to 926 end residues) expressed in baculovirus expression system using fluorecence-labeled substrate by MCE assay
[12] = biological target: Mast/stem cell growth factor receptor Kit (Homo sapiens, UniProt P10721); test: Inhibition of N-terminal GST-tagged human KIT cytoplasmic domain (544 to 976 end residues) expressed in baculovirus expression system using fluorecence-labeled substrate by MCE assay
[13] = biological target: STE20-like serine/threonine-protein kinase (Homo sapiens, UniProt Q9H2G2); test: Inhibition of N-terminal GST-tagged full length human SLK (1 to 1152 end residues) expressed in baculovirus expression system using fluorecence-labeled substrate by MCE assay
[14] = biological target: T1, NUAK family SNF1-like kinase 1 (Homo sapiens, UniProt O60285); test: Inhibition of N-terminal GST-tagged full length human NuaK1 (1 to 661 end residues) expressed in baculovirus expression system using fluorecence-labeled substrate by MCE assay
T1 sequence (O60285 whole entry): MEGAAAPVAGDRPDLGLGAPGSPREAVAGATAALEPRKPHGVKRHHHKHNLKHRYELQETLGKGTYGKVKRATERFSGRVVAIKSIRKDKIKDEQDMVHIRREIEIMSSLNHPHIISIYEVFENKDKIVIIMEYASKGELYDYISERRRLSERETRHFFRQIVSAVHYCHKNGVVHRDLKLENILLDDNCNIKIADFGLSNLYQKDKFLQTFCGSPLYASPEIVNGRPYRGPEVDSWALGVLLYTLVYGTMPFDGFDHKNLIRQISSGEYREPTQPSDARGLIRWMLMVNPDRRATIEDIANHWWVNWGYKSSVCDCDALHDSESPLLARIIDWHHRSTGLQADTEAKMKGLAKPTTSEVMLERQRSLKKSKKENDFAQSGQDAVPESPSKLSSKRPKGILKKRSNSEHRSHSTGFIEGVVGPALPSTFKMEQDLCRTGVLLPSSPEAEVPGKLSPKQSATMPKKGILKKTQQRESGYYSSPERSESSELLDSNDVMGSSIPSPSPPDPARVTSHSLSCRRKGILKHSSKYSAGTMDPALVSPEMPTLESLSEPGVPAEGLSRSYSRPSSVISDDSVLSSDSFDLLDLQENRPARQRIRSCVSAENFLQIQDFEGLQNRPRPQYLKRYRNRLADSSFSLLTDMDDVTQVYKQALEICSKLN

[15] = biological target: NT-3 growth factor receptor (Homo sapiens, UniProt Q16288); test: Inhibition of N-terminal GST-tagged human TRKC cytoplasmic domain (456 to 825 end residues) expressed in baculovirus expression system using fluorecence-labeled substrate by MCE assay
[16] = biological target: High affinity nerve growth factor receptor (Homo sapiens, UniProt P04629); test: Inhibition of N-terminal GST-tagged human TRKA cytoplasmic domain (436 to 790 end residues) expressed in baculovirus expression system using fluorecence-labeled substrate by MCE assay
[17] = biological target: T2, Tyrosine-protein kinase Mer (Homo sapiens) (UniProt Q12866); settings: 100 nM
T2 sequence (whole entry): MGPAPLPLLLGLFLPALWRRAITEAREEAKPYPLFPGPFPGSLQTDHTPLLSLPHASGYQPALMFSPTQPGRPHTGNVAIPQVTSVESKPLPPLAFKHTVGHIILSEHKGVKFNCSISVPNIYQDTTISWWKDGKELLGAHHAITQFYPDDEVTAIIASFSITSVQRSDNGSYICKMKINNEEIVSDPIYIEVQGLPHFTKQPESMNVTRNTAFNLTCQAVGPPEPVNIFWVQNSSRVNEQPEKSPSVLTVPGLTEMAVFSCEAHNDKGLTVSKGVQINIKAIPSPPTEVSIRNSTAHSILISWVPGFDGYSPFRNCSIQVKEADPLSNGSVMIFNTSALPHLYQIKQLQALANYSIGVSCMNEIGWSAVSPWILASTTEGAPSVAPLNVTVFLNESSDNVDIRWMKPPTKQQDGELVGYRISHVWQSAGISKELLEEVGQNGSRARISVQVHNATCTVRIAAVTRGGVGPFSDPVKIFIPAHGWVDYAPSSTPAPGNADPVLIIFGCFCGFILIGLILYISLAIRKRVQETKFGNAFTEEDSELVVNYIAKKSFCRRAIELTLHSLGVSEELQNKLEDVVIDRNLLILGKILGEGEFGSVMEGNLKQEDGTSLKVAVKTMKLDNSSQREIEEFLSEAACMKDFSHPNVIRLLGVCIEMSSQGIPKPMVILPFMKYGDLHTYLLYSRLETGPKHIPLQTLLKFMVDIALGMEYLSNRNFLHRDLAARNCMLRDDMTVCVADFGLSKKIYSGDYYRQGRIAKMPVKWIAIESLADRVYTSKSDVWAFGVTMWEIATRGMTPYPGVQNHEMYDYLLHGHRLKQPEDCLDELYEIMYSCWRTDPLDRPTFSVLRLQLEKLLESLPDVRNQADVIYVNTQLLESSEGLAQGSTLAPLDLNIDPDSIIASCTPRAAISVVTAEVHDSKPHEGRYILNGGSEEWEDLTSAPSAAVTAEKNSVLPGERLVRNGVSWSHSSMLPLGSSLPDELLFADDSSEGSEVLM

STE20-like serine/threonine-protein kinase, sequence (Q9H2G2 whole entry): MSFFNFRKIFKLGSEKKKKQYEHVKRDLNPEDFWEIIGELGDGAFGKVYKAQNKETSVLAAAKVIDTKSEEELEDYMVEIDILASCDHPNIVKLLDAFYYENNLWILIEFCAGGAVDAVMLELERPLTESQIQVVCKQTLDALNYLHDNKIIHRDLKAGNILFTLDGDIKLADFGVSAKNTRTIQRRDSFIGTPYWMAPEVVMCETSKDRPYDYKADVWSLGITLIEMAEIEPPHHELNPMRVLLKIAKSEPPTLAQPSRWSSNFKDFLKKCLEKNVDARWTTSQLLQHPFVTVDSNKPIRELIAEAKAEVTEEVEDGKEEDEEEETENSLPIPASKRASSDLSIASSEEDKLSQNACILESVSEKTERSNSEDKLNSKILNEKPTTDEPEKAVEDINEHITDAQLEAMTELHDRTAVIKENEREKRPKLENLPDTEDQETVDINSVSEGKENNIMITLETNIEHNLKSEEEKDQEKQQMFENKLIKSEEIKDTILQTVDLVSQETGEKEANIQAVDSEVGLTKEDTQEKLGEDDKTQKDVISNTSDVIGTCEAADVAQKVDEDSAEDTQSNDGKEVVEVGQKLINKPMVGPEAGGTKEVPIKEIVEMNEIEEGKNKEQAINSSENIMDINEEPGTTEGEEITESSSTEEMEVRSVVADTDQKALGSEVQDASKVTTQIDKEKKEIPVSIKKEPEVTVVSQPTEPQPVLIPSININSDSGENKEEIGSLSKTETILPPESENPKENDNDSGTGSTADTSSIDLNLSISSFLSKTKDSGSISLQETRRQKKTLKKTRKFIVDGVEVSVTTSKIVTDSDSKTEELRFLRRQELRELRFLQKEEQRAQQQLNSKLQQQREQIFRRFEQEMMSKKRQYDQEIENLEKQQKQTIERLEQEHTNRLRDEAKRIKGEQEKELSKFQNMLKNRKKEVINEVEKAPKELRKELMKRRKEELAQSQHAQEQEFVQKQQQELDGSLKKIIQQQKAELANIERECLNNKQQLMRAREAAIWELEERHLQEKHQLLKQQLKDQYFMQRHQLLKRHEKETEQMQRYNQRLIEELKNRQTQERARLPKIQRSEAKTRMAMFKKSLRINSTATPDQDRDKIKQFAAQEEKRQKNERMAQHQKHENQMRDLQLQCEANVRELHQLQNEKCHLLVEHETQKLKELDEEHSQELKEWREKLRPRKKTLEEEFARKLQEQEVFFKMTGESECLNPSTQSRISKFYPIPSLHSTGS
Mast/stem cell growth factor receptor Kit, sequence (P10721 whole entry, the tested form may be a part): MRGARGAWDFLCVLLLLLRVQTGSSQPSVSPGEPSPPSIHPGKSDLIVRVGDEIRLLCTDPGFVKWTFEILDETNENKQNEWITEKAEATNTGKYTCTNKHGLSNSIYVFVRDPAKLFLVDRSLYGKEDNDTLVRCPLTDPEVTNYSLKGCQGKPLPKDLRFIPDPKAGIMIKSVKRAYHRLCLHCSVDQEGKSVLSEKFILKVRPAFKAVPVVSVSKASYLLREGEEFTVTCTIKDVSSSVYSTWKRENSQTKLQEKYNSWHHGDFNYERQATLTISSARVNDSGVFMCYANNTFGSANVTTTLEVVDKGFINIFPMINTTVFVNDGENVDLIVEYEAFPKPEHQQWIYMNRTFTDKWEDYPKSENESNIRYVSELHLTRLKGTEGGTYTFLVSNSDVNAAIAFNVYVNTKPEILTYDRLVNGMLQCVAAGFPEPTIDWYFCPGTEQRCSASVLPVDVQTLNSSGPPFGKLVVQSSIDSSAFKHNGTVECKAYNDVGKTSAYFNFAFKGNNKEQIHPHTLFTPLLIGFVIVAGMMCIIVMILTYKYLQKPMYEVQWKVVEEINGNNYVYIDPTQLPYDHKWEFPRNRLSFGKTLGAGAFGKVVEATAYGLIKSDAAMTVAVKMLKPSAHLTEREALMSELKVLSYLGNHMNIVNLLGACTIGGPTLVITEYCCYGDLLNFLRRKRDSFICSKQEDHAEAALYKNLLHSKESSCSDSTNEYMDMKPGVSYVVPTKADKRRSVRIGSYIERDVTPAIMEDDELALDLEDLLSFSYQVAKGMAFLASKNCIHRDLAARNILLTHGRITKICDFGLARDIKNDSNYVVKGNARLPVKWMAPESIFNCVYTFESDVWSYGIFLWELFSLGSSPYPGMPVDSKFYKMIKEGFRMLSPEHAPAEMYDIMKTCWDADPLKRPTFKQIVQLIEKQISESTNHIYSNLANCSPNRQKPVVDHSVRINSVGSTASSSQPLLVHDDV
Serine/threonine-protein kinase SIK2, sequence (Q9H0K1 whole entry, the tested form may be a part): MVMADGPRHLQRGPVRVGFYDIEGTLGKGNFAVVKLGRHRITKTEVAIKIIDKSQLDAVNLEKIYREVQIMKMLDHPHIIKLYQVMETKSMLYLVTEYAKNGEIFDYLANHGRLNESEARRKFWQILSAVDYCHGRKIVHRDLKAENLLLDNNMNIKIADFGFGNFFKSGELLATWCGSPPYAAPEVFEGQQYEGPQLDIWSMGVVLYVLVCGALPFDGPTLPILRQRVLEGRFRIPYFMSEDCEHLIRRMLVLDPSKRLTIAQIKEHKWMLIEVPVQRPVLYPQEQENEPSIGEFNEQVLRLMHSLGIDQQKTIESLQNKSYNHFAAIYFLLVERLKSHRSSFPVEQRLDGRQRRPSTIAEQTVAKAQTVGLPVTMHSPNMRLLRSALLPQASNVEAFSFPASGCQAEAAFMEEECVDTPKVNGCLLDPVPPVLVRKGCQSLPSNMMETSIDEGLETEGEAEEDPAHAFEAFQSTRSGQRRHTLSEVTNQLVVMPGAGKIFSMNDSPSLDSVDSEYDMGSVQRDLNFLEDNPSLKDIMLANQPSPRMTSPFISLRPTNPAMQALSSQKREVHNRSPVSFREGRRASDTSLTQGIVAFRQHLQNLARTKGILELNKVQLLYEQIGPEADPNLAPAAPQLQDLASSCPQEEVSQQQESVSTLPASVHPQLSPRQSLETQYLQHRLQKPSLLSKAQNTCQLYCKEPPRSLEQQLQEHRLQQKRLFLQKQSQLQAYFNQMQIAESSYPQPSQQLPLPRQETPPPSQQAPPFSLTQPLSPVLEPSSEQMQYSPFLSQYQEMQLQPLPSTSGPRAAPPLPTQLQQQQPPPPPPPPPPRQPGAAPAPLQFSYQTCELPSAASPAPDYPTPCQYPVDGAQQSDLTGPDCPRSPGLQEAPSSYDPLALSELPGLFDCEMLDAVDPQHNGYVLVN
NT-3 growth factor receptor, sequence (Q16288 whole entry, the tested form may be a part): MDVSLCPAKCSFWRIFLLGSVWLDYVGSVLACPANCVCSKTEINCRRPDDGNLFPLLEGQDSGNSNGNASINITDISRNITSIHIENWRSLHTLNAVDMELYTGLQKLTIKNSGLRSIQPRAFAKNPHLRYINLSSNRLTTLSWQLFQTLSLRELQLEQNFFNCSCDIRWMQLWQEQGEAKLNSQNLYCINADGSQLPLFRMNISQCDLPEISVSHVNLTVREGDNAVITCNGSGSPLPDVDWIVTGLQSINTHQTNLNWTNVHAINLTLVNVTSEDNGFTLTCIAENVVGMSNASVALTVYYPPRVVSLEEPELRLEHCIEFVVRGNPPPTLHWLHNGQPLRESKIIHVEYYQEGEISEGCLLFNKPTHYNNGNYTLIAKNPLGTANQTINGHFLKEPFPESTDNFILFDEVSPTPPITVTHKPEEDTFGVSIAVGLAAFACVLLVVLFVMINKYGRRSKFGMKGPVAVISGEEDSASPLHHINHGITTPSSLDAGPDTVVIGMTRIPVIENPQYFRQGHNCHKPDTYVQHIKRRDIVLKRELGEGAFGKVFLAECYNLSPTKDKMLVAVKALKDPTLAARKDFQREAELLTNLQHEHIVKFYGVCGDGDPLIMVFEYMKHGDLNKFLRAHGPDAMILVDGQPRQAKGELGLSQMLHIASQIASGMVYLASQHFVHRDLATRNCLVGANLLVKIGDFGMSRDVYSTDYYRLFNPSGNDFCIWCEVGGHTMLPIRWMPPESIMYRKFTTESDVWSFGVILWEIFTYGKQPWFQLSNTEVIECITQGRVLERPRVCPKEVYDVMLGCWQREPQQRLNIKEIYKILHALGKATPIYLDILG
High affinity nerve growth factor receptor, sequence (P04629 whole entry, the tested form may be a part): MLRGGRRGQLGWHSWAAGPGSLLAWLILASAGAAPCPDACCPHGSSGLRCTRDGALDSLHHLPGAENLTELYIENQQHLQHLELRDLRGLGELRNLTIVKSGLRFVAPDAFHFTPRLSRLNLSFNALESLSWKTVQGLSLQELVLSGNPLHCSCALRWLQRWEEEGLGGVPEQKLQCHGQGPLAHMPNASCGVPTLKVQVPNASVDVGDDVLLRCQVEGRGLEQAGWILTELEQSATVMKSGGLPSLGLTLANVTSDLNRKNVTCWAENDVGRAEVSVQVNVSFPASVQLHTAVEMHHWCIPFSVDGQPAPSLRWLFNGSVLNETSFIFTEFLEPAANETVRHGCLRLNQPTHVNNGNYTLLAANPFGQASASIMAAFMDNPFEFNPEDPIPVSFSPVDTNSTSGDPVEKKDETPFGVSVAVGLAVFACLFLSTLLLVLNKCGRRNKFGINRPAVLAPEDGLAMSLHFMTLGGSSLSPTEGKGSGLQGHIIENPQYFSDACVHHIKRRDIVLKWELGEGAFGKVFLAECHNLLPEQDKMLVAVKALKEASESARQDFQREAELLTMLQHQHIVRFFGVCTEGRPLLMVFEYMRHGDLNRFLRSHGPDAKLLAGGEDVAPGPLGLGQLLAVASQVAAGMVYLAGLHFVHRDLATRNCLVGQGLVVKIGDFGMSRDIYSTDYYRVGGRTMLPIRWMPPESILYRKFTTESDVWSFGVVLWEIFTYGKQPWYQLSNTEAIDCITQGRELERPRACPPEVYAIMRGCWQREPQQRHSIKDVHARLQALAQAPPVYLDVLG

Row | half-life [1] | AUC(0-t) [2] | Cmax [3] | clearance [4] | SMILES | other results
1 | 2.6 h | 1.5 µM·h | 3.5 µM | 55 mL/min/kg | CCC[C@H](C)Nc1ncc2c(-c3ccnc(N4CCNCC4)c3)cn([C@H]3CC[C@H](O)CC3)c2n1 | –
2 | 3.65 h | 1.2 µM·h | 1.7 µM | 54 mL/min/kg | CCC[C@H](C)Nc1ncc2c(-c3ccc(CNCCN(CC)CC)cc3)cn([C@H]3CC[C@H](O)CC3)c2n1 | –
3 | 0.65 h | 1.6 µM·h | 6.5 µM | 50 mL/min/kg | CCC[C@H](C)Nc1ncc2c(-c3ccc(S(=O)(=O)N4CCN(C)CC4)cc3F)cn([C@H]3CC[C@H](O)CC3)c2n1 | –
4 | 3 h | 2.7 µM·h | 5.2 µM | 29 mL/min/kg | CCC[C@H](C)Nc1ncc2c(-c3ccc(CN4CCCN(C)CC4)cc3)cn([C@H]3CC[C@H](O)CC3)c2n1 | half-life [5]: 1.43 h; half-life [6]: 3 h; Tmax [7]: 5 min; Cmax [8]: 0.6 µM; bioavailability [9]: 15%; inhibition at 30 mg/kg (Mus musculus): 75%; Cmax [10]: 0.061 µM; IC50 [11]: > 100 nM; IC50 [12]: > 100 nM; IC50 [13]: 47 nM; IC50 [14]: > 100 nM; IC50 [15]: 8.4 nM; IC50 [16]: 3.6 nM
5 | – | – | – | – | CCCCNc1ncc2c(-c3ccc(CN4CCN(C)CC4)cc3)cn([C@H]3CC[C@H](O)CC3)c2n1 | inhibition [17]: 100%
6 | 2.1 h | 2.8 µM·h | 13.8 µM | 32 mL/min/kg | CCC[C@H](C)Nc1ncc2c(-c3cnn(C4CCNCC4)c3)cn([C@H]3CC[C@H](O)CC3)c2n1 | –

Row | SMILES | half-life [1] | AUC(0-t) [2] | Cmax [3] | clearance [4] | other results
7 | CCC[C@H](C)Nc1ncc2c(-c3ccc(CN4C5CCC4CC5)cc3)cn([C@H]3CC[C@H](O)CC3)c2n1 | 1.8 h | 0.28 µM·h | 0.1 µM | 302 mL/min/kg | –
8 | CCC[C@H](C)Nc1ncc2c(-c3ccc(CN4CCOCC4)cc3)cn([C@H]3CC[C@H](O)CC3)c2n1 | 1.4 h | 2.2 µM·h | 8.6 µM | 41 mL/min/kg | –
